Results reported in ChEMBL document CHEMBL1641448, “2-Hydroxycurcuminoid induces apoptosis of human tumor cells through the reactive oxygen species-mitochondria pathway” (2011).
Calls of active or inactive are those of the source. The rule behind the calls is not given here.

Assays:
SW-620 [1] = assay: Induction of ROS generation in human SW620 cells at 20 uM after 2 hrs relative to control; format: functional
How it was run: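 SW620 cells were treated for 2 h. Intracellular ROS was read fluorimetrically with the DCF-DA probe (excitation 485 nm, emission 535 nm) and compared with DMSO-treated cells.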

SW-620 [2] = assay: Cytotoxicity against human SW620 cells after 48 hrs […]; format: functional; details: SW-620, 48 h
How it was run: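 SW620 human colorectal tumor cells were exposed to a range of concentrations for 48 h. Cells were counted and GI50 was derived from growth inhibition.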

MDA-MB-231 = assay: Induction of ROS generation in human MDA-MB-231 cells at 20 uM by fluorescence microscopy in presence of N-acetyl-cysteine; format: functional, cell-based
SW-620 [3] = assay: Induction of apoptosis in human SW620 cells assessed as increase in translocation of Bax to cytosol upto 48 hrs; format: functional, cell-based; details: in the assay text read “to membrane fraction” for “to cytosol”
How it was run: (§1)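 SW620 cells were treated for the indicated time intervals. Cytosolic and membrane fractions were separated by subcellular fractionation, and Bax and cytochrome c levels in each fraction were read by Western blot.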

[4] = tested on: MDA-MB-231 (Homo sapiens); assay: Induction of apoptosis in human MDA-MB-231 cells assessed as change in cell morphology at 10 uM by fluorescence microscopy
MCF-10A = assay: Induction of cell cycle arrest in human MCF10A cells assessed as accumulation at G0/G1 phase at 10 uM after 15 hrs by propidium iodide cytofluorimetric analysis; format: functional, cell-based
SW-620 [5] = assay: Induction of apoptosis in human SW620 cells assessed as PARP degradation at 10 uM by fluorescence microscopy in presence of N-acetyl-cysteine; format: functional, cell-based
HCT-116 = assay: Cytotoxicity against human HCT116 cells after 48 hrs by WST1 assay; format: functional, cell-based
SW-620 [6] = assay: Induction of apoptosis in human SW620 cells assessed as PARP degradation at 10 uM by fluorescence microscopy; format: functional, cell-based
[7] = tested on: MDA-MB-231 (Homo sapiens); assay: Induction of apoptosis in human MDA-MB-231 cells assessed as change in cell morphology at 10 uM by fluorescence microscopy in presence of N-acetyl-cysteine
SW-620 [8] = assay: Induction of apoptosis in human SW620 cells assessed as late apoptotic cells at 10 uM by annexin-V/propidium iodide staining in presence of N-acetyl-cysteine; format: functional
How it was run: (§2)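 SW620 cells were treated for 48 h with or without 1 mM NAC. Cells were stained with annexin V and propidium iodide, and the apoptotic distribution was determined by flow cytometry.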

SW-620 [9] = assay: Induction of apoptosis in human SW620 cells assessed as caspase 3 activation at 10 uM by fluorescence microscopy; format: functional, cell-based
SW-620 [10] = assay: Induction of apoptosis in human SW620 cells assessed as late apoptotic cells at 20 uM by annexin-V/propidium iodide staining; format: functional; how it was run: as §2
SW-620 [11] = assay: Induction of apoptosis in human SW620 cells assessed as caspase 3 activation at 10 uM by fluorescence microscopy in presence of N-acetyl-cysteine; format: functional, cell-based
SW-620 [12] = assay: Induction of apoptosis in human SW620 cells assessed as late apoptotic cells at 10 uM by annexin-V/propidium iodide staining; format: functional; how it was run: as §2
SW-620 [13] = assay: Induction of apoptosis in human SW620 cells assessed as release of mitochondrial cytochrome c release to cytosol upto 48 hrs; format: functional, cell-based; how it was run: as §1
SW-620 [14] = assay: Induction of cell cycle arrest in human SW620 cells assessed as accumulation at G2/M phase at 10 uM after 15 hrs by propidium iodide cytofluorimetric analysis; format: functional, cell-based
DLD-1 = assay: Cytotoxicity against human DLD1 cells after 48 hrs by WST1 assay; format: functional, cell-based
SW-620 [15] = assay: Induction of apoptosis in human SW620 cells assessed as decrease in mitochondrial membrane potential after 6 to 12 hrs; format: functional, cell-based
How it was run: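 Mitochondrial membrane potential in SW620 cells was followed as the red:green ratio (A590:A520) over 6–12 h of treatment.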

## O=C(/C=C(O)/C=C/c1ccccc1O)/C=C/c1ccccc1O
SW-620 [1]
  fold change (FC): 1.5
SW-620 [2]
  GI50: 35 µM

## COc1cc(/C=C/C(=O)CC(=O)/C=C/c2ccc(O)c(OC)c2)ccc1O [CURCUMIN]
SW-620 [2]
  GI50: 32 µM

## COc1cc(/C=C/C(=O)C(C)(C)C(=O)/C=C/c2ccc(O)c(OC)c2)ccc1O
SW-620 [2]
  GI50: 7 µM

## CC(=O)/C=C(O)/C=C/c1ccccc1O
SW-620 [1]
  fold change (FC): 1.5

## O=C/C=C/c1ccccc1O [2-HYDROXYCINNAMALDEHYDE]
MDA-MB-231
  Activity: inactive
SW-620 [1]
  fold change (FC): 1.5
SW-620 [2]
  GI50: 15 µM

## CC(=O)C(C)(C)C(=O)/C=C/c1ccccc1O
SW-620 [1]
  fold change (FC): 1.5
SW-620 [2]
  GI50: 40 µM

## CC(=O)/C=C/c1ccccc1O
SW-620 [1]
  fold change (FC): 1.5

## CC(C)(C(=O)/C=C/c1ccccc1O)C(=O)/C=C/c1ccccc1O
SW-620 [3]
  Activity: Active
[4]
  Activity: Active
MCF-10A
  Activity: Active
SW-620 [5]
  Activity: inactive
HCT-116
  Activity: Active
SW-620 [6]
  Activity: Active
[7]
  Activity: inactive
SW-620 [8]
  Activity: 24.25%
SW-620 [9]
  Activity: Active
SW-620 [1]
  fold change (FC): 1.5
SW-620 [10]
  Activity: 78.77%
SW-620 [11]
  Activity: inactive
SW-620 [12]
  Activity: 73.53%
SW-620 [13]
  Activity: Active
SW-620 [14]
  Activity: Active
DLD-1
  Activity: Active
SW-620 [2]
  GI50: 7 µM
SW-620 [15]
  Activity: Active

## CC(C)C(=O)/C=C/c1ccccc1O
SW-620 [1]
  fold change (FC): 1.5
